From ChEMBL document CHEMBL5038590, “Discovery of G Protein-Biased Ligands against 5-HT7R” (J Med Chem, 2021) come the findings set out here.

Structures are written as SMILES. Some results are limits rather than exact numbers.

One data set deals with CYP3A4 (Homo sapiens, UniProt P08684). Briefly: Inhibition of CYP3A4 in human liver microsomes assessed as remaining activity at 10 uM using midazolam as substrate preincubated for 5 mins followed by addition of NADPH generating system and incubated for 15 mins by LC/MS relative to control. It counts as ADME. Conditions: probe midazolam, time 20 min, read-out: Activity. In a few lines:
(§1)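 Human liver microsomes (0.25 mg/mL) in 0.1 M phosphate pH 7.4 with a five-substrate cocktail: phenacetin 50 μM, diclofenac 10 μM, S-mephenytoin 100 μM, dextromethorphan 5 μM, midazolam 2.5 μM. Compound at 0 (control) or 10 μM. Preincubated 5 min at 37 °C, NADPH-generating system added, 15 min at 37 °C. Stopped with acetonitrile plus internal standard; substrate metabolites measured by LC/MS.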
In general terms: Liver microsomes are vesicles of endoplasmic reticulum, rich in cytochrome P450 enzymes.

The subject of data set [1] is Mus musculus. Description: Effect on shank3-/- mouse model of autism spectrum disorder assessed as time taken for duration of self grooming at 5 mg/kg, ip pretreated for 10 mins in presence of SB269970 followed by compound addition and measured after 30 mins under 40 lux lighting (reference value: 224 +/- 47.4 sec). It counts as functional. The following applies: 0.5 h.

Data set [2] is described as follows: Tmax in ICR mouse plasma at 10 mg/kg, ip measured upto 8 hrs by LC-MS/MS analysis. Format: ADME, organism-based. In a few lines:
(§2)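 Male ICR mice, 7–8 weeks, 30 ± 5 g; single dose 1 mg/kg iv or 10 mg/kg ip (n = 4 each). Carotid artery blood at 0, 0.08 (iv only), 0.25, 0.5, 1, 2, 4, 6, 8 h. Plasma precipitated with acetonitrile containing internal standard, quantified by LC–MS/MS. Parameters by non-compartmental analysis; AUClast by trapezoidal rule; values mean ± SD.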

Data set [3] addresses 5-hydroxytryptamine receptor 7 (Homo sapiens, UniProt P34969).
Data set [4] addresses T1, 5-hydroxytryptamine receptor 3A (Homo sapiens, UniProt P46098).
T1 sequence (P46098 whole entry): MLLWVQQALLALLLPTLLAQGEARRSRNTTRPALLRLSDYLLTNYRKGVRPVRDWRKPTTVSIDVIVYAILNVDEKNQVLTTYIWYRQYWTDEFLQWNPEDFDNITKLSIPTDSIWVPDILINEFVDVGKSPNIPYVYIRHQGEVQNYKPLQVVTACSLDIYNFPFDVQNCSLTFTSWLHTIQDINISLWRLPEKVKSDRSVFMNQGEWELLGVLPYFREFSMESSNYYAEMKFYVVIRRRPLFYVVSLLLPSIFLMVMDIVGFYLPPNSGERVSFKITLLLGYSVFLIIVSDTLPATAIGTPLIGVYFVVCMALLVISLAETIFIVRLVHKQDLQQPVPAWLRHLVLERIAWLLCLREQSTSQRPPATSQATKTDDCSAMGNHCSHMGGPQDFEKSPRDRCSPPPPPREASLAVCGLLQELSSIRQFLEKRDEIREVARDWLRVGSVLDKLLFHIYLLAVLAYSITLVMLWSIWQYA
Description: Binding affinity to 5-HT3R (unknown origin). In short, it runs like this:
(§3)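 Run by the NIMH Psychoactive Drug Screening Program as competition radioligand binding on crude membranes of cells expressing the recombinant receptor. Eleven dilutions (0.05 nM–50 μM, prepared at 5× assay concentration) were made in 50 mM Tris-HCl, 10 mM MgCl₂, 1 mM EDTA, pH 7.4. Incubation was 1.5 h at rt in the dark, followed by GF/B filtration (0.3% PEI) and scintillation counting. IC₅₀ was converted to Ki; at least triplicate.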

For data set [5], the target named is 5-hydroxytryptamine receptor 2B (Homo sapiens, UniProt P41595). Briefly: Binding affinity to 5-HT2BR (unknown origin). In a few lines:
as §3

The target in data set [6] is 5-hydroxytryptamine receptor 1B (Homo sapiens, UniProt P28222). Description: Binding affinity to 5-HT1BR (unknown origin). In a few lines:
as §3

The target of data set [7] is T2, 5-hydroxytryptamine receptor 1A (Homo sapiens, UniProt P08908).
T2 sequence (P08908 whole entry): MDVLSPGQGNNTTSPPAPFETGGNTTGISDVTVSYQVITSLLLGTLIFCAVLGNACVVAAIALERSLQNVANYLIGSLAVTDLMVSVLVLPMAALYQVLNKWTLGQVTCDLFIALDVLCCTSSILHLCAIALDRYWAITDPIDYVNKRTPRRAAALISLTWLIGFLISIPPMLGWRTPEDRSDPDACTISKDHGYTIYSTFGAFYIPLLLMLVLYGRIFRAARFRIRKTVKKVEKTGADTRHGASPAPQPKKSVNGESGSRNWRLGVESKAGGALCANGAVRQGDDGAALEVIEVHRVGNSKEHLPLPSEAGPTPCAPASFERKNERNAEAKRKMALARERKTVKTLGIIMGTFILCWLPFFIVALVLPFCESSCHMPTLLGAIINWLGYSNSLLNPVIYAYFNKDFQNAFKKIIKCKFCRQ
Briefly: Binding affinity to 5-HT1AR (unknown origin). In short, it runs like this: as §3

The target in data set [8] is 5-hydroxytryptamine receptor 1D (Homo sapiens, UniProt P28221). Description: Binding affinity to 5-HT1DR (unknown origin). In short, it runs like this:
as §3

Data set [9] can be described thus: MRTinfinity in ICR mouse plasma at 10 mg/kg, ip measured upto 8 hrs by LC-MS/MS analysis. It counts as ADME, organism-based. In short, it runs like this:
as §2

Data set [10] can be described thus: MRTinfinity in ICR mouse plasma at 1 mg/kg, iv measured upto 8 hrs by LC-MS/MS analysis. It counts as ADME, organism-based. In a few lines: as §2
The nature of data set [11]: Stability of compound in human liver microsomes assessed as compound remaining at 1 uM preincubated for 5 mins followed by addition of NADPH generating system and incubated for 30 mins by LC/MS relative to control. Format: ADME, Microsome. The following applies: time 35 min, read-out: Stability. In short, it runs like this:
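Human liver microsomes (0.5 mg/mL) in 0.1 M phosphate pH 7.4 with compound at 1 μM. Preincubated 5 min at 37 °C, then NADPH-generating system added and incubated 30 min at 37 °C. Quenched with acetonitrile containing internal standard, centrifuged, and supernatant analysed by LC/MS as percent compound remaining; verapamil as reference.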

The subject of data set [12] is Mus musculus. Description: Effect on wild type mouse assessed as time taken for duration of self grooming at 5 mg/kg, ip after 30 mins under 40 lux lighting (reference value: 43.7 +/- 10.8 sec). Format: functional. Conditions: 0.5 h.
Data set [13] addresses 5-hydroxytryptamine receptor 2A (Homo sapiens, UniProt P28223). Description: Binding affinity to 5-HT2AR (unknown origin). In short, it runs like this:
as §3

For data set [14], the target named is 5-hydroxytryptamine receptor 5A (Homo sapiens, UniProt P47898). Briefly: Binding affinity to 5-HT5AR (unknown origin). In a few lines: as §3
In the next data set the target is CYP2D6 (Homo sapiens, UniProt P10635). Briefly: Inhibition of CYP2D6 in human liver microsomes assessed as remaining activity at 10 uM using dextromethorphan as substrate preincubated for 5 mins followed by addition of NADPH generating system and incubated for 15 mins by LC/MS relative to control. It counts as ADME. Conditions: probe dextromethorphan, time 20 min, read-out: Activity. In a few lines: as §1

Data set [15] can be described thus: AUClast in ICR mouse plasma at 1 mg/kg, iv measured upto 8 hrs by LC-MS/MS analysis. It counts as ADME, organism-based. Also noted: route intravenous, dose 1 mg/kg, time <=8. In a few lines:
as §2

Chain of 5-hydroxytryptamine receptor 1B (P28222 whole entry): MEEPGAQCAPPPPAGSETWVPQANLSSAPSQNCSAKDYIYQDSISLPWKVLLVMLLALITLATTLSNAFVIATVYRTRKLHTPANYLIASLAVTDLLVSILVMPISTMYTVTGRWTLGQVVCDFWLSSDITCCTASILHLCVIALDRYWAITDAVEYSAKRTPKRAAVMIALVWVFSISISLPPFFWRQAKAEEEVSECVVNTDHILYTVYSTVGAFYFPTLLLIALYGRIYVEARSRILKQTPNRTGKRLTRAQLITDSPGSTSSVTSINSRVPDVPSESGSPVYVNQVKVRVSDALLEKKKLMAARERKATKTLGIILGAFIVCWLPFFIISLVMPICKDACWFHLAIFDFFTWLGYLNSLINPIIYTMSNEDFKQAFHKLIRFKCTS
Chain of 5-hydroxytryptamine receptor 1D (P28221 whole entry): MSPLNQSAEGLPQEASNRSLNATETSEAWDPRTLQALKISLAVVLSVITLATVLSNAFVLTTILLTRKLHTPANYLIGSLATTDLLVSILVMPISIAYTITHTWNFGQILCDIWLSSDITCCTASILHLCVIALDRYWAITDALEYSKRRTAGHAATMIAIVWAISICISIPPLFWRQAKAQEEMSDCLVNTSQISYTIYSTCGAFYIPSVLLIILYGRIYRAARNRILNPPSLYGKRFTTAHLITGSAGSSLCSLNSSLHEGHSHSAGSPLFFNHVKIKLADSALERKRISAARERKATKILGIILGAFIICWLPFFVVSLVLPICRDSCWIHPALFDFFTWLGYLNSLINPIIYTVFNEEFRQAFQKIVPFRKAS
Chain of CYP2D6 (P10635 whole entry): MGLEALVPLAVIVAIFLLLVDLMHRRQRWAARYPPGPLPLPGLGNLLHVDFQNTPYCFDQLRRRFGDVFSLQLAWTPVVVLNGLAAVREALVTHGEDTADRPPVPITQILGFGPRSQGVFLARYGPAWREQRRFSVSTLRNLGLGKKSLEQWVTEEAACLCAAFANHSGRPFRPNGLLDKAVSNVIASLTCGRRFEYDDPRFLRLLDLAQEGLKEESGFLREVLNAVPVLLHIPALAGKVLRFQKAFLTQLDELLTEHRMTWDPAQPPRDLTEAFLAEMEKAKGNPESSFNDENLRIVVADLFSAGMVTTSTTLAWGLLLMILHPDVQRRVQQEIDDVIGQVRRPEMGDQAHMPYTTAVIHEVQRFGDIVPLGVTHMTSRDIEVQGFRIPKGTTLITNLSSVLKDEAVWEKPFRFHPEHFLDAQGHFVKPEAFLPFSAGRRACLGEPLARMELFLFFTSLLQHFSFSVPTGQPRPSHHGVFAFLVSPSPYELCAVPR
Chain of CYP3A4 (P08684 whole entry): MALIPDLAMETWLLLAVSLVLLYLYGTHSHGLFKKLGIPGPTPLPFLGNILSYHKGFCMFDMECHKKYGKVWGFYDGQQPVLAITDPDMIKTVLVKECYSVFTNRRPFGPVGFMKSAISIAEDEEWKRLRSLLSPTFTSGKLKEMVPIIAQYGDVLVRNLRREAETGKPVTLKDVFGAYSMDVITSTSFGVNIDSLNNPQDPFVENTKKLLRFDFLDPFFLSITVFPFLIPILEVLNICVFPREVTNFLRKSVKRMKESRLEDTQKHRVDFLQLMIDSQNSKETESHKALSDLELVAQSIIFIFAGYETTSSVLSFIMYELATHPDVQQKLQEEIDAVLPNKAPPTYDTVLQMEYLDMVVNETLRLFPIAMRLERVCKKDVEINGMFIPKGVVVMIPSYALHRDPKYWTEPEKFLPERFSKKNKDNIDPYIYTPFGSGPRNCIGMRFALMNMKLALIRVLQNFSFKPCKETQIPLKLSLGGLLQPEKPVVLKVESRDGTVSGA
Chain of 5-hydroxytryptamine receptor 7 (P34969 whole entry): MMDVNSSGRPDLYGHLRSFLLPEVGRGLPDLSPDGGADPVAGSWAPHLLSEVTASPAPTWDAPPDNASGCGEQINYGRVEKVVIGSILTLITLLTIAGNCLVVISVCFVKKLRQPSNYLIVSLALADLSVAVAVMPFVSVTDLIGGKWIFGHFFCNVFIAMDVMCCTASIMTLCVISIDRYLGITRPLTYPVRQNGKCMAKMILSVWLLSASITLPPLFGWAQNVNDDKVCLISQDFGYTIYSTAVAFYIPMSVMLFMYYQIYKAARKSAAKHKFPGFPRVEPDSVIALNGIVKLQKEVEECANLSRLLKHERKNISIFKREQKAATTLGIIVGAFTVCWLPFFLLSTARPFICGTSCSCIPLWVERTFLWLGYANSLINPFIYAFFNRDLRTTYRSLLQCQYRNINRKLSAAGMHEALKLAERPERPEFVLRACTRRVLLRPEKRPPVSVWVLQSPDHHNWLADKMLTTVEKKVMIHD
Chain of 5-hydroxytryptamine receptor 2A (P28223 whole entry): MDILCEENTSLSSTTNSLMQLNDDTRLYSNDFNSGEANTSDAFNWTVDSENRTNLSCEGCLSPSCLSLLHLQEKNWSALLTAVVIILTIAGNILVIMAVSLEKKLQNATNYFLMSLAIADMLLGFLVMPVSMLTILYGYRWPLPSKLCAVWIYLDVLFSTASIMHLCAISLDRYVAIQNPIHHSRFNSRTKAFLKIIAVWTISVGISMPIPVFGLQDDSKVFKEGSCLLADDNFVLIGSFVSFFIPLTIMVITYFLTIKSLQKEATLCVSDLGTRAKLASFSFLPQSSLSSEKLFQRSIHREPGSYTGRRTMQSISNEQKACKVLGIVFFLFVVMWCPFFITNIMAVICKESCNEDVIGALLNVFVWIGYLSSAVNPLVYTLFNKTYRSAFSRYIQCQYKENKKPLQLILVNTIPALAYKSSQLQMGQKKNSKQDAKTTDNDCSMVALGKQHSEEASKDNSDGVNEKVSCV
Chain of 5-hydroxytryptamine receptor 5A (P47898 whole entry): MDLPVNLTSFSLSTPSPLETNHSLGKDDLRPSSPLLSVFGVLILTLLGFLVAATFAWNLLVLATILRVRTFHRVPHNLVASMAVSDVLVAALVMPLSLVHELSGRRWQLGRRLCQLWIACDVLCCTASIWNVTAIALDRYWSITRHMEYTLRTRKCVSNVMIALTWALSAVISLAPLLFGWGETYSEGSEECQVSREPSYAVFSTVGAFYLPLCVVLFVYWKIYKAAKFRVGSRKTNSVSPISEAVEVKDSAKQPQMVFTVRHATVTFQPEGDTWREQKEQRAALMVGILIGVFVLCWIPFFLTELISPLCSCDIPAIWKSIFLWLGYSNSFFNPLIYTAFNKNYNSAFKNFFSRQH
Chain of 5-hydroxytryptamine receptor 2B (P41595 whole entry): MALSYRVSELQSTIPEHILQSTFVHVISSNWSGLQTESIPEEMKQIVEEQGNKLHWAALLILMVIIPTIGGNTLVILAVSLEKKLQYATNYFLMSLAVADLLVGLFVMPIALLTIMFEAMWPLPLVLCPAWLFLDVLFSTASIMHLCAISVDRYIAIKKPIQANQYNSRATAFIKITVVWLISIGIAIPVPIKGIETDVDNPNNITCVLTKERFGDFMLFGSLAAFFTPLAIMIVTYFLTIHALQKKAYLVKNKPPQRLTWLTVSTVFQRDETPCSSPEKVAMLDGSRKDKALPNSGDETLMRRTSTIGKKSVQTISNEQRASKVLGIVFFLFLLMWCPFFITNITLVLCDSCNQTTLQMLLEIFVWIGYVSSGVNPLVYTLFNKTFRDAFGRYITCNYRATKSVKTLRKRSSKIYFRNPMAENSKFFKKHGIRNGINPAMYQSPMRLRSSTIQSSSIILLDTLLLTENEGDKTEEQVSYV

Turning to `CCNCCc1ccc(Cl)c(-c2ccccc2OC)c1.Cl`, the values for the activity at 0.25 h, 10 µM at CYP3A4 and on CYP2D6 were 98.5% and 88.7%, respectively. Also, the Time was 166 s in the data set on Mus musculus [1] and 107 s in the data set on Mus musculus [12]. Further, the Tmax in [2] came out at 24 min. Moreover, a half-maximal effect in [3] (EC50) was put at 180 nM. The Ki was more than 10000 nM in data set [4]; 130 nM in [5]; 580 nM in [6]; 52 nM in data set [7]; 5.3 nM in [8]; 520 nM in data set [13]. The Ki in data set [14] is 700 nM. Besides, the MRT inf in data set [9] stood at 78 min; in data set [10], 42 min. Further, in [11], the remaining at 0.5 h, 1 µM was 71.5%. Also, the AUC(0-t) at 8 h in data set [15] was 32.9 ng·h/mL.

As usually defined, the Tmax is the time from dosing to the highest level. Usually EC50 stands for the midpoint of the concentration-response curve. Low readings indicate higher potency in that assay, high ones lower potency in that assay. Usually Ki stands for the equilibrium dissociation constant of an inhibitor or competing ligand from its target. A low value points to a stronger hold on the target. The term MRT inf denotes a mean duration of stay, worked out from the concentration-time curve. As a reminder, the AUC(0-t) is the area under the concentration-time curve up to a stated or last time point. Low readings indicate low exposure, high ones high exposure.
